The term IC50 denotes the point on the concentration scale where inhibition reaches its midpoint.

The text below walks through data of ChEMBL document CHEMBL4665801, “Pyrazole-Based Lactate Dehydrogenase Inhibitors with Optimized Cell Activity and Pharmacokinetic Properties” (J Med Chem, 2020).

The subject of one assay is MIA PaCa-2. As to the kind of experiment: Cytotoxicity against human MIA PaCa-2 cells assessed as reduction in cell viability after 48 hrs by CellTiter-Glo assay. The note with it: MIA PaCa-2, 48 h. It counts as functional, cell-based.
The target in assay [1] is T1, L-lactate dehydrogenase A chain (Homo sapiens, UniProt P00338). As to the kind of experiment: Inhibition of recombinant human LDHA using sodium pyruvate as substrate preincubated for 5 mins followed by diaphorase/resazurin addition and measured after 20 mins by fluorescence based assay.
For assay [2], the target named is T1, L-lactate dehydrogenase A chain. Kind of assay: Inhibition of LDHA in human MIA PaCa-2 cells assessed as decrease in lactate production incubated for 2 hrs by lactate oxidase-coupled fluorescence based assay. It is filed as cell-based.
Assay [3] shares this target. Kind of assay: Inhibition of LDHA in human A673 cells assessed as decrease in lactate production incubated for 2 hrs by lactate oxidase-coupled fluorescence based assay. It is filed as cell-based.
The next assay has as its system A673. Kind of assay: Cytotoxicity against human A673 cells assessed as reduction in cell viability after 48 hrs by CellTiter-Glo assay. It counts as functional, cell-based. The note with it: A673, 48 h. (In general: Cellular ATP, detected with luciferase, serves as a proxy for viable cell number.)
A further assay is filed under the species Sus scrofa. Kind of assay: Inhibition of porcine heart MDH using malic acid as substrate preincubated for 10 mins followed by substrate addition and measured after 5 mins by resazurin based fluorescence based assay. The settings on record: time 15.0 min. A general note: The colour change of resazurin is a common sign of viable cells or microbes.
In assay [4] the target is T1, L-lactate dehydrogenase A chain. As to the kind of experiment: Inhibition of GS[HiBiT]GS-tagged LDHA (unknown origin) expressed in HEK-293T cells measured after 1 hr by […]. It is filed as cell-based. In short, it runs like this: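 HEK293T cells were transiently transfected for 24 h with CMV-driven LDHA carrying a C-terminal GS[HiBiT]GS tag, then reseeded at 2500 cells/well in DPBS with Ca/Mg and 1 g/L glucose. […] Cells were lysed with NP40, and 11S (100 nM final) plus furimazine was added.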

In assay [5] the target is L-lactate dehydrogenase B chain (Homo sapiens) (UniProt P07195). Kind of assay: Inhibition of recombinant human LDHB using sodium pyruvate as substrate preincubated for 5 mins followed by diaphorase/resazurin addition and measured after 20 mins by fluorescence based assay.
L-lactate dehydrogenase B chain (Homo sapiens), sequence (P07195 2-334 limits assumed): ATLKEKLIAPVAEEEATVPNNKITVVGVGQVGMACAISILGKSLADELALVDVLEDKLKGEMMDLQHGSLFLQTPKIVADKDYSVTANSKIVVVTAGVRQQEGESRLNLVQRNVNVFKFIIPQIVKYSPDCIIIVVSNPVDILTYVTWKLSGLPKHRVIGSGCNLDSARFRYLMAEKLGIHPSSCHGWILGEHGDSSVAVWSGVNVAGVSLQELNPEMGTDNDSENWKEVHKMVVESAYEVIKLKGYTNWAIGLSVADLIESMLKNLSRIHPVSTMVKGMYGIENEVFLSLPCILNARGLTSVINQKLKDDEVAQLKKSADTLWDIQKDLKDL

Structures are written as SMILES. Active and inactive are the calls of the source. The rule behind the calls is not given here.

`NS(=O)(=O)c1ccc(Cc2c(-c3ccc(F)c(/C=C/C4CC4)c3)nn(-c3nc(C(=O)O)cs3)c2CC2CC2)cc1F`: the IC50 in the assay with MIA PaCa-2 was found to be 837 nM; in assay [1] it was 15 nM; in assay [2], 231 nM; in assay [3], 320 nM; in the assay with A673, 833 nM; in assay [4], 134 nM. Further, in the assay listed under Sus scrofa, the inhibition result was “inactive”. Also, the inhibition entry in assay [5] is “Active”.

Regarding `C#Cc1cc(-c2nn(-c3nc(C(=O)O)cs3)c(CC3CC3)c2Cc2ccc(S(N)(=O)=O)c(F)c2)ccc1F`, the IC50 with MIA PaCa-2 is 4020 nM; in assay [1], 9 nM; in assay [2], 660 nM; in assay [3], 902 nM; with A673, 4350 nM; in assay [4], 253 nM. For the same molecule, in the assay filed under Sus scrofa, the inhibition entry was “inactive”. Besides, in assay [5], the inhibition entry is “Active”.

With `COCC#Cc1cc(-c2nn(-c3nc(C(=O)O)cs3)c(CC3CC3)c2Cc2ccc(S(N)(=O)=O)c(F)c2)ccc1F`, the IC50 in the assay on MIA PaCa-2 stood at 1090 nM; in assay [1], 8 nM; in assay [2], 525 nM; in assay [3] it was 769 nM; with A673 it was 1220 nM; in assay [4], 119 nM. In addition, the inhibition result in the assay listed under Sus scrofa is “inactive”. In addition, the inhibition result in assay [5] was “Active”.

As for `NS(=O)(=O)c1ccc(Cc2c(-c3cccc(-c4ccccc4)c3)nn(-c3nc(C(=O)O)cs3)c2CC2CC2(F)F)cc1` (stereo not drawn), the IC50 was found to be 10700 nM with MIA PaCa-2; 25 nM in assay [1]; 1720 nM in assay [2]; 1420 nM in assay [3]; 4640 nM with A673; 501 nM in assay [4]. Moreover, the inhibition entry in the assay filed under Sus scrofa is “inactive”. Moreover, the inhibition entry in assay [5] is “Active”.

Consider `NS(=O)(=O)c1ccc(Cc2c(-c3ccc(F)c(-c4ccccc4)c3)nn(-c3nc(C(=O)O)cs3)c2CC2CC2)cc1F`, for which the IC50 in the assay with MIA PaCa-2 was determined as 3420 nM; in assay [1], 23 nM; in assay [2], 585 nM; in assay [3], 465 nM; in the assay on A673, 1340 nM; in assay [4], 141 nM. For the same molecule, the inhibition entry in the assay filed under Sus scrofa is “inactive”. Also, the inhibition result in assay [5] was “Active”.

Turning to `CC(C)CC#Cc1cc(-c2nn(-c3nc(C(=O)O)cs3)c(CC3CC3)c2Cc2ccc(S(N)(=O)=O)c(F)c2)ccc1F`, the IC50 was determined as 909 nM in the assay with MIA PaCa-2; 54 nM in assay [1]; 487 nM in assay [2]; 284 nM in assay [3]; 935 nM in the assay on A673; 89 nM in assay [4]. Further, the inhibition result in the assay listed under Sus scrofa was “inactive”. Besides, the inhibition entry in assay [5] was “Active”.

With `NS(=O)(=O)c1ccc(Cc2c(-c3ccc(F)c(C#CC4CC4)c3)nn(-c3nc(C(=O)O)cs3)c2CC2CC2)cc1F`, the IC50 with MIA PaCa-2 amounted to 323 nM; in assay [1], 9 nM; in assay [2], 554 nM; in assay [3], 695 nM; in the assay with A673, 132 nM; in assay [4], 100 nM. In addition, the inhibition entry in the assay listed under Sus scrofa was “inactive”. Also, the inhibition result in assay [5] is “Active”.

As to `Cc1cnc(C#Cc2cccc(-c3nn(-c4nc(C(=O)O)cs4)c(CC4CC4)c3Cc3ccc(S(N)(=O)=O)c(F)c3)c2)s1`, the IC50 in the assay on MIA PaCa-2 amounted to 360 nM; in assay [1] it was 17 nM; in assay [2] it was 487 nM; in assay [3], 527 nM; in the assay with A673, 309 nM; in assay [4] it was 90 nM. In the assay filed under Sus scrofa, the inhibition entry is “inactive”. Further, in assay [5], the inhibition entry is “Active”.

For the molecule `NS(=O)(=O)c1ccc(Cc2c(-c3ccc(F)c(C#CC4CCC4)c3)nn(-c3nc(C(=O)O)cs3)c2CC2CC2)cc1F`, the IC50 came to 573 nM with MIA PaCa-2; 23 nM in assay [1]; 428 nM in assay [2]; 378 nM in assay [3]; 593 nM in the assay with A673; 133 nM in assay [4]. Also, the inhibition result in the assay listed under Sus scrofa is “inactive”. The inhibition entry in assay [5] is “Active”.

Regarding `NS(=O)(=O)c1ccc(Cc2c(-c3cccc(-c4ccccc4)c3)nn(-c3nc(C(=O)O)cs3)c2CC2CC2)cc1F`, the IC50 worked out at 3380 nM with MIA PaCa-2; 25 nM in assay [1]; 867 nM in assay [2]; 613 nM in assay [3]; 1140 nM with A673; 150 nM in assay [4]. Further, the inhibition entry in the assay listed under Sus scrofa was “inactive”. In addition, the inhibition entry in assay [5] is “Active”.

Regarding `NS(=O)(=O)c1ccc(Cc2c(-c3ccc(F)c(C#CC(F)F)c3)nn(-c3nc(C(=O)O)cs3)c2CC2CC2)cc1F`, the IC50 with MIA PaCa-2 came to 1330 nM; in assay [1], 15 nM; in assay [2] it was 741 nM; in assay [3], 937 nM; in the assay with A673, 1480 nM; in assay [4], 163 nM. For the same molecule, in the assay filed under Sus scrofa, the inhibition result is “inactive”. In addition, the inhibition entry in assay [5] is “Active”.

For the molecule `CC(C)C#Cc1cc(-c2nn(-c3nc(C(=O)O)cs3)c(CC3CC3)c2Cc2ccc(S(N)(=O)=O)c(F)c2)ccc1F`, the IC50 with MIA PaCa-2 is 756 nM; in assay [1] it was 21 nM; in assay [2], 487 nM; in assay [3], 284 nM; with A673, 1010 nM; in assay [4], 2050 nM. Also, the inhibition entry in the assay listed under Sus scrofa is “inactive”. Further, in assay [5], the inhibition result was “Active”.

With `CC(C)(C)C#Cc1cc(-c2nn(-c3nc(C(=O)O)cs3)c(CC3CC3)c2Cc2ccc(S(N)(=O)=O)c(F)c2)ccc1F`, the IC50 in the assay on MIA PaCa-2 turned out to be 845 nM; in assay [1], 16 nM; in assay [2], 137 nM; in assay [3], 141 nM; in the assay on A673, 935 nM; in assay [4] it was 75 nM. Besides, the inhibition result in the assay filed under Sus scrofa was “inactive”. Also, the inhibition result in assay [5] was “Active”.

On to `Cc1ccc(C#Cc2cccc(-c3nn(-c4nc(C(=O)O)cs4)c(CCC4CC4)c3Cc3ccc(S(N)(=O)=O)c(F)c3)c2)o1`, for which the IC50 in the assay on MIA PaCa-2 stood at 137 nM; in assay [1], 52 nM; in assay [2] it was 417 nM; in assay [3] it was 547 nM; with A673 it was 137 nM; in assay [4], 95 nM. The inhibition entry in the assay listed under Sus scrofa is “inactive”. For the same molecule, the inhibition entry in assay [5] is “Active”.

`NS(=O)(=O)c1ccc(Cc2c(-c3cccc(C#Cc4ccc(C(F)F)s4)c3)nn(-c3nc(C(=O)O)cs3)c2CC2CC2)cc1F`: the IC50 amounted to 528 nM in the assay on MIA PaCa-2; 154 nM in assay [1]; 286 nM in assay [2]; 345 nM in assay [3]; 528 nM with A673; 134 nM in assay [4]. Further, in the assay listed under Sus scrofa, the inhibition entry is “inactive”. For the same molecule, the inhibition entry in assay [5] is “Active”.

As to `Cc1cc(C#Cc2cccc(-c3nn(-c4nc(C(=O)O)cs4)c(CC4CC4)c3Cc3ccc(S(N)(=O)=O)c(F)c3)c2)c(C)s1`, the IC50 came out at 810 nM with MIA PaCa-2; 235 nM in assay [1]; 218 nM in assay [2]; 161 nM in assay [3]; 716 nM with A673; 299 nM in assay [4]. Moreover, in the assay listed under Sus scrofa, the inhibition entry was “inactive”. Further, the inhibition result in assay [5] was “Active”.

Regarding `NS(=O)(=O)c1ccc(Cc2c(-c3ccc(F)c(C#CCCO)c3)nn(-c3nc(C(=O)O)cs3)c2CC2CC2)cc1F`, the IC50 in the assay with MIA PaCa-2 came out at 1330 nM; in assay [1], 3 nM; in assay [2] it was 1660 nM; in assay [3] it was 2480 nM; with A673 it was 1800 nM; in assay [4], 577 nM. The inhibition result in the assay filed under Sus scrofa is “inactive”. Further, in assay [5], the inhibition result is “Active”.

Regarding `Cc1cc(C#Cc2cccc(-c3nn(-c4nc(C(=O)O)cs4)c(CC4CC4)c3Cc3ccc(S(N)(=O)=O)c(F)c3)c2)cs1`, the IC50 in the assay with MIA PaCa-2 is 332 nM; in assay [1], 87 nM; in assay [2], 657 nM; in assay [3] it was 494 nM; with A673, 359 nM; in assay [4], 95 nM. Further, in the assay listed under Sus scrofa, the inhibition entry was “inactive”. Further, the inhibition result in assay [5] was “Active”.

As for `CC#Cc1cc(-c2nn(-c3nc(C(=O)O)cs3)c(CC3CC3)c2Cc2ccc(S(N)(=O)=O)c(F)c2)ccc1F`, the IC50 in the assay with MIA PaCa-2 was determined as 322 nM; in assay [1], 11 nM; in assay [2] it was 450 nM; in assay [3], 505 nM; with A673, 332 nM; in assay [4], 119 nM. Further, the inhibition entry in the assay filed under Sus scrofa is “inactive”. The inhibition entry in assay [5] is “Active”.

Regarding `Cc1cc(C)c(C#Cc2cccc(-c3nn(-c4nc(C(=O)O)cs4)c(CC4CC4)c3Cc3ccc(S(N)(=O)=O)c(F)c3)c2)s1`, the 50% inhibitory concentration (IC50) with MIA PaCa-2 is 533 nM; in assay [1] it was 137 nM; in assay [2], 218 nM; in assay [3], 345 nM; with A673, 528 nM; in assay [4], 201 nM. Moreover, the inhibition result in the assay filed under Sus scrofa was “inactive”. Besides, the inhibition entry in assay [5] is “Active”.

For the molecule `Cn1cc(C#Cc2cc(-c3nn(-c4nc(C(=O)O)cs4)c(CC4CC4)c3Cc3ccc(S(N)(=O)=O)c(F)c3)ccc2F)cn1`, the IC50 with MIA PaCa-2 was found to be 619 nM; in assay [1] it was 9 nM; in assay [2], 1140 nM; in assay [3], 1600 nM; with A673, 593 nM; in assay [4], 189 nM. Further, the inhibition result in the assay filed under Sus scrofa is “inactive”. In addition, in assay [5], the inhibition result was “Active”.
